ChEMBL document CHEMBL1938352, “Discovery of potent and liver-targeted stearoyl-CoA desaturase (SCD) inhibitors in a bispyrrolidine series” (Bioorg Med Chem Lett, 2012)

Legend:
[1] = target: T1, Acyl-CoA desaturase 1 (Rattus norvegicus, UniProt P07308); assay: Inhibition of SCD-1 activity in rat hepatocytes expressing organic anion transporting polypeptides assessed as reduction in [1-14C] stearoyl CoA desaturation by scintillation counting; format: cell-based, Hepatocyte
T1 sequence (P07308 whole entry): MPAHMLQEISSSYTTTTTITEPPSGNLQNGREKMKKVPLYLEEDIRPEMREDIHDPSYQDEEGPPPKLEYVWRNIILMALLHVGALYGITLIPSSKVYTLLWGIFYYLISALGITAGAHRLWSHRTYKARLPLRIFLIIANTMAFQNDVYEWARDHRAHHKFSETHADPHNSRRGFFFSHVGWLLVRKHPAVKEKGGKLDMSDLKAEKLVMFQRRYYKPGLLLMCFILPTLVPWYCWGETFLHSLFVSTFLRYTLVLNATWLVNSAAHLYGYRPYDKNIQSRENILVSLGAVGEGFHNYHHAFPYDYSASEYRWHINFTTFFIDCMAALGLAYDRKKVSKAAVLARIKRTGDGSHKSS
In short: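 The cellular assay used rat hepatocytes with functional OATPs to assess active transport. IC50 values are the average of at least two independent titrations.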

[2] = target: T2, Stearoyl-CoA desaturase (Homo sapiens, UniProt O00767); assay: Inhibition of SCD-1 activity in organic anion transporting polypeptides-deficient human HepG2 cells assessed as reduction in [1-14C] stearoyl CoA desaturation by scintillation counting; format: cell-based
T2 sequence (O00767 whole entry): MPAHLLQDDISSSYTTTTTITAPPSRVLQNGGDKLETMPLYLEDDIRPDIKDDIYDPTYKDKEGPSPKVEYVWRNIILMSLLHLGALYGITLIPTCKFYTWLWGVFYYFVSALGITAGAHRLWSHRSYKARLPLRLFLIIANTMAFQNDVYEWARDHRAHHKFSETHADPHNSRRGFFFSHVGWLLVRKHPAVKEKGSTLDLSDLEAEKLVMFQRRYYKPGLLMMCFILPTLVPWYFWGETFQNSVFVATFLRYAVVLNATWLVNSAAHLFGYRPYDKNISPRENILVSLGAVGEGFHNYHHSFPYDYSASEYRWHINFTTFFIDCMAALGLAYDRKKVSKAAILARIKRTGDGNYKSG
In short: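 The whole-cell assay used human hepatocellular carcinoma HepG2 cells, which lack active OATPs. IC50 values are the average of at least two independent titrations.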

[3] = target: T1, Acyl-CoA desaturase 1; assay: Inhibition of SCD-1 activity in rat liver microsomes assessed as reduction in [1-14C] stearoyl CoA desaturation by scintillation counting; set-up: species or system Microsome
In short: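 The enzymatic assay used SCD-induced rat liver microsomes. IC50 values are the average of at least two independent titrations.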

[4] = Drug level in plasma of C57BL/6 mouse at 10 mg/kg, po measured 6 hrs post dosing; format: ADME, organism-based, C57BL6; set-up: dose 10 mg/kg, route oral; conditions: read-out: Drug uptake
In short: (§1)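 Tissue distribution was measured in mice given 10 mg/kg PO, n = 2. Liver, plasma and Harderian gland drug concentrations were measured 6 h post dose. Liver/plasma and liver/Harderian ratios were taken from these concentrations.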

[5] = Drug level in liver of C57BL/6 mouse at 10 mg/kg, po measured 6 hrs post dosing; format: ADME, organism-based, C57BL6; set-up: dose 10 mg/kg, route oral; conditions: read-out: Drug uptake; in short: as §1
[6] = test system: Mus musculus; assay: Ratio of drug uptake in liver to harderian gland of C57BL/6 mouse at 10 mg/kg, po measured 6 hrs post dosing; conditions: in vivo
[7] = Ratio of drug uptake in liver to plasma of C57BL/6 mouse at 10 mg/kg, po measured 6 hrs post dosing; format: ADME, organism-based, C57BL6; set-up: dose 10 mg/kg, route oral; in short: as §1
[8] = Oral bioavailability in C57BL/6 mouse at 10 mg/kg; format: ADME, organism-based, C57BL6; conditions: in vivo
In short: (§2)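 C57BL6 mice were dosed orally at 10 mg/kg. Drug exposure was measured over 0–6 h to give AUC_0–6h, and oral bioavailability (F) was also determined.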

[9] = target: T3, Acyl-CoA desaturase 1 (Mus musculus, UniProt P13516); assay: Inhibition of mouse SCD-1
T3 sequence (P13516 whole entry): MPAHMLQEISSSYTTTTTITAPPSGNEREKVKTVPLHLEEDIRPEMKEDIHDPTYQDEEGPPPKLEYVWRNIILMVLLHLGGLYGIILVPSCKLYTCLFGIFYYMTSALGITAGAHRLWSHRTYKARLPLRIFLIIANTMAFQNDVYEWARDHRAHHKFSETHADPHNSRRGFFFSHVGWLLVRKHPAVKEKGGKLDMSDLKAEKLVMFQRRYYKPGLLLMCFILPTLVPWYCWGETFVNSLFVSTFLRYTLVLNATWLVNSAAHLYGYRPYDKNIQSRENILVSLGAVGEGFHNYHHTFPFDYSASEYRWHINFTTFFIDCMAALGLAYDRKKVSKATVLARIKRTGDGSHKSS

[10] = Drug level in harderian gland of C57BL/6 mouse at 10 mg/kg, po measured 6 hrs post dosing; format: ADME, organism-based, C57BL6; set-up: dose 10 mg/kg, route oral; conditions: read-out: Drug uptake; in short: as §1
[11] = AUC (0 to 6 hrs) in C57BL/6 mouse at 10 mg/kg, po; format: ADME, organism-based, C57BL6; set-up: time < 6 hr, dose 10 mg/kg, route oral; conditions: plasma; in short: as §2
[12] = test system: Mus musculus; assay: Antidiabetic activity in C57BL/6 mouse LPD model assessed as reduction in liver SCD activity at 7.7 uM liver concentration dosed at 2 mg/kg, po measured 3 hrs post dosing; format: functional; conditions: C57BL6, 3 h
[13] = target: T4, Acyl-CoA 6-desaturase (Homo sapiens, UniProt O95864); assay: Inhibition of human delta-6 desaturase activity in human HepG2 cells using [1-14C]-stearic acid tracer; format: cell-based
T4 sequence (O95864 whole entry): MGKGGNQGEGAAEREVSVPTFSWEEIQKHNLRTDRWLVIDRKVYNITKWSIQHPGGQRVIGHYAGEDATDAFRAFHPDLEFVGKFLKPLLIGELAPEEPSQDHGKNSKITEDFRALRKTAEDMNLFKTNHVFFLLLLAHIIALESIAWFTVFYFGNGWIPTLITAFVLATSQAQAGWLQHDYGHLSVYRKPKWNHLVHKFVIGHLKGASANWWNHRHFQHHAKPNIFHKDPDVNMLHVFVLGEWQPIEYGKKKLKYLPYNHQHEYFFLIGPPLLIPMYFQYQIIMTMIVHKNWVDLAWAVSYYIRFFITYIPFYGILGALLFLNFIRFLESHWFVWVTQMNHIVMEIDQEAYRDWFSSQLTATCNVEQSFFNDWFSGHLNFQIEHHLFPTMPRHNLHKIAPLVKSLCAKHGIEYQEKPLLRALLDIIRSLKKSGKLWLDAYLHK

[14] = target: T5, Stearoyl-CoA desaturase 5 (Homo sapiens, UniProt Q86SK9); assay: Inhibition of human SCD-5
T5 sequence (Q86SK9 whole entry): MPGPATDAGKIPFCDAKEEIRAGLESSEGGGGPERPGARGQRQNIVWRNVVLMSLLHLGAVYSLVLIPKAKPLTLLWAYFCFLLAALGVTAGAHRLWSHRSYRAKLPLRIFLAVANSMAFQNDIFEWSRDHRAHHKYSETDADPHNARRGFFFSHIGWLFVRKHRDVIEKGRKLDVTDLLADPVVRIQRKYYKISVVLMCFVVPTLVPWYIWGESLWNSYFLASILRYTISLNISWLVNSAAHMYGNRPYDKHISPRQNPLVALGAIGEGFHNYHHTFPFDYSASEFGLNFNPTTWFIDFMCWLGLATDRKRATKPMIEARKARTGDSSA

[15] = test system: Mus musculus; assay: Antidiabetic activity in C57BL/6 mouse LPD model assessed as reduction in liver SCD activity at 14.8 uM liver concentration dosed at 10 mg/kg, po measured 3 hrs post dosing; format: functional; conditions: C57BL6, 3 h
[16] = target: T6, Acyl-CoA desaturase 1 (Rattus norvegicus) (UniProt P07308); assay: Ratio of IC50 for SCD-1 activity in rat hepatocytes expressing organic anion transporting polypeptides to IC50 for SCD-1 activity in rat liver microsomes; conditions: Hepatocyte, Microsome
T6 sequence (whole entry): T1 sequence (P07308 whole entry)
In short: (§3)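 The fold shift is the ratio of IC50 values between two assays: rat liver microsomal enzyme, HepG2 whole cell, and OATP-containing rat hepatocytes. Each IC50 is the average of at least two independent titrations.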

[17] = test system: HepG2; assay: Ratio of IC50 for SCD-1 activity in organic anion transporting polypeptides-deficient human HepG2 cells to IC50 for SCD-1 activity in rat hepatocytes expressing organic anion transporting polypeptides; format: cell-based; in short: as §3
[18] = target: Acyl-CoA (8-3)-desaturase (Homo sapiens, UniProt O60427); assay: Inhibition of human delta-5 desaturase activity in human HepG2 cells using [1-14C]-stearic acid tracer; format: cell-based
Sequence of Acyl-CoA (8-3)-desaturase (O60427 whole entry): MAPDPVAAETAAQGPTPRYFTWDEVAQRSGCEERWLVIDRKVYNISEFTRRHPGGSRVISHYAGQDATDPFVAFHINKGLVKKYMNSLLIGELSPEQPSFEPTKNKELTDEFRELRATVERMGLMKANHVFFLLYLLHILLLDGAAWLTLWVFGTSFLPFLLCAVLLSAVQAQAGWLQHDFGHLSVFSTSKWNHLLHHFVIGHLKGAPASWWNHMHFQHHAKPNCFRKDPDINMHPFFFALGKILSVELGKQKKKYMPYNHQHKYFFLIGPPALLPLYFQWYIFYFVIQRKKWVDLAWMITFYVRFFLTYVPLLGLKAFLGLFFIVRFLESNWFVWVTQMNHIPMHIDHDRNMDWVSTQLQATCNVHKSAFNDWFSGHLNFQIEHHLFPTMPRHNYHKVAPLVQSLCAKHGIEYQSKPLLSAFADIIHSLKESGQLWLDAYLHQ

[19] = test system: Mus musculus; assay: Antidiabetic activity in C57BL/6 mouse LPD model assessed as reduction in liver SCD activity at 1.6 uM liver concentration dosed at 0.4 mg/kg, po measured 3 hrs post dosing; format: functional; conditions: C57BL6, 3 h
[20] = test system: Mus musculus; assay: Antidiabetic activity in C57BL/6 mouse LPD model assessed as reduction in liver SCD activity at 4.9 uM liver concentration dosed at 2 mg/kg, po measured 3 hrs post dosing; format: functional; conditions: C57BL6, 3 h
[21] = test system: Mus musculus; assay: Antidiabetic activity in po dosed C57BL/6 mouse LPD model assessed as reduction in liver SCD activity measured 3 hrs post dosing; conditions: C57BL6, Liver

Row | Compound | IC50 [1] [nM] | IC50 [2] [nM] | IC50 [3] [nM] | also measured
1 | O=C(O)Cn1nnc(-c2cnc(N3C[C@@H]4C[C@H]3CN4c3cc(F)ccc3Cl)s2)n1 | 176 | 9140 | 29 | 
2 | O=C(O)Cn1nnc(-c2cnc(N3CC4(CCN(c5cc(F)ccc5Cl)CC4)C3)s2)n1 | 506 | > 100000 | 128 | 
3 | O=C(O)Cn1nnc(-c2cnc(N3CCN(c4cc(F)ccc4Cl)CC3)s2)n1 | 134 | 4200 | 28 | concentration at 6 h [4]: 220 nM; concentration at 6 h [5]: 9300 nM; Ratio [6]: 180; Kp at 6 h [7]: 40; bioavailability [8]: 15%; IC50 [9]: 21 nM; concentration at 6 h [10]: 50 nM; AUC(0-t) at 6 h [11]: 0.7 µM·h; inhibition in vivo at 2 mg/kg [12]: 61%
4 | O=C(O)Cn1nnc(-c2cnc(N3CC4CN(c5cc(F)ccc5Cl)CC4C3)s2)n1 (stereo not drawn) | 233 | 15400 | 34 | 
5 | O=C(O)Cn1nnc(-c2cnc(N3CCC4(CC3)CN(c3cc(F)ccc3Cl)C4)s2)n1 | 438 | > 100000 | 36 | 
6 | O=C(O)Cn1nnc(-c2cc(N3CC4CN(c5cc(F)ccc5Cl)CC4C3)no2)n1 (stereo not drawn) | 198 | 9900 | 24 | IC50 [13]: > 80000 nM; concentration at 6 h [5]: 2700 nM; IC50 [14]: 242 nM; inhibition in vivo at 10 mg/kg [15]: 72%; bioavailability [8]: 24%; IC50 [9]: 18 nM; Ratio IC50 [16]: 8; Ratio IC50 [17]: 50; IC50 [18]: > 80000 nM; AUC(0-t) at 6 h [11]: 2.1 µM·h
7 | O=C(O)Cn1nnc(-c2cnc(N3CC4(C3)CN(c3cc(F)ccc3Cl)C4)s2)n1 | 103 | 50900 | 43 | 
8 | O=C(O)Cn1nnc(-c2cc(N3CCC(Oc4cc(F)ccc4Br)CC3)no2)n1 [MK-8245] |  |  |  | concentration at 6 h [4]: 30 nM; inhibition in vivo at 0.4 mg/kg [19]: 49%; Kp at 6 h [7]: 90; inhibition in vivo at 2 mg/kg [20]: 89%; ED50 [21]: 1 mg/kg
9 | O=C(O)Cn1nnc(-c2nnc(N3CC4CN(c5cc(F)ccc5Cl)CC4C3)s2)n1 (stereo not drawn) | 300 | > 10000 | 59 | 
